Test results reported in ChEMBL document CHEMBL1165881, “Synthesis and cytotoxicity evaluation of (tetrahydro-beta-carboline)-1,3,5-triazine hybrids as anticancer agents” (Eur J Med Chem, 2010).
Activity calls are given as the source filed them. No cut-off for these calls is given here.

Key:
MCF7 [1] = assay: Cytotoxicity against human MCF7 cells after 72 hrs by MTT assay; format: functional, cell-based
Procedure, shortened: (§1)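 Seeded at 5000–10000 cells/well, incubated at 37 °C in CO2 with compounds at a range of concentrations, controls included, in triplicate wells. After 72 h, MTT solution (5 mg/mL) added; absorbance read at 540 nm. % cytotoxicity = 100 × [1 − (X/R1)] versus control absorbance; IC50 by nonlinear regression. Values are means of at least two independent experiments, three determinations each.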

SW-620 = assay: Cytotoxicity against human SW620 cells after 72 hrs by MTT assay; format: functional, cell-based; procedure, shortened: as §1
DU-145 = assay: Cytotoxicity against human DU145 cells after 72 hrs by MTT assay; format: functional, cell-based; procedure, shortened: as §1
KB = assay: Cytotoxicity against human KB cells after 72 hrs by MTT assay; format: functional, cell-based; procedure, shortened: as §1
PA-1 = assay: Cytotoxicity against human PA1 cells after 72 hrs by MTT assay; format: functional, cell-based; procedure, shortened: as §1
K562 = assay: Cytotoxicity against human K562 cells after 72 hrs by MTT assay; format: functional, cell-based; procedure, shortened: as §1
MIA PaCa-2 = assay: Cytotoxicity against human MIAPaCa2 cells after 72 hrs by MTT assay; format: functional, cell-based; procedure, shortened: as §1
A549 = assay: Cytotoxicity against human […] cells after 72 hrs by MTT assay; format: functional, cell-based; procedure, shortened: as §1
[2] = Cytotoxicity against mouse NIH/3T3 cells after 72 hrs by MTT assay; format: cell-based, NIH3T3; procedure, shortened: as §1
MCF7 [3] = assay: Induction of apoptosis in human MCF7 cells assessed as DNA fragmentation at 0.25 uM after 24 hrs; format: functional, cell-based
Procedure, shortened: (§2)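 Treated 24 h with 0.25–0.74 range. Then 1 × 10^5 cells trypsinized, PBS-washed (4 °C, pH 7.4), lysed 10 min on ice (10 mM Tris-HCl pH 7.4, 10 mM EDTA, 0.5% SDS). RNase A 1 h at 37 °C, then proteinase K 4 h at 50 °C. DNA ethanol/sodium acetate precipitated, run on 1.5% agarose with ethidium bromide, viewed under UV.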

MCF7 [4] = assay: Induction of apoptosis in human MCF7 cells assessed as DNA fragmentation at 0.74 uM after 24 hrs; format: functional, cell-based; procedure, shortened: as §2
MDA-MB-231 [5] = assay: Induction of apoptosis in human MDA-MB-231 cells assessed as DNA fragmentation at 0.25 uM after 24 hrs; format: functional, cell-based; procedure, shortened: as §2
MDA-MB-231 [6] = assay: Induction of apoptosis in human MDA-MB-231 cells assessed as DNA fragmentation at 0.74 uM after 24 hrs; format: functional, cell-based; procedure, shortened: as §2
MCF7 [7] = assay: Induction of apoptosis in human MCF7 cells assessed as appearance of fragmented nuclei at 0.5 uM after 24 hrs by Hoechst staining; format: functional, cell-based
Procedure, shortened: (§3)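 1 × 10^4 cells grown on coverslips, treated 24 h, PBS-washed, fixed in 4% paraformaldehyde 15 min. Stained with Hoechst at 1.0 ug/ml for 15 min at 4 °C, washed, mounted, and examined by fluorescence microscopy; untreated cells as control.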

MCF7 [8] = assay: Induction of apoptosis in human MCF7 cells assessed as appearance of fragmented nuclei at 0.74 uM after 24 hrs by Hoechst staining; format: functional, cell-based; procedure, shortened: as §3
MDA-MB-231 [9] = assay: Induction of apoptosis in human MDA-MB-231 cells assessed as appearance of fragmented nuclei at 0.5 uM after 24 hrs by Hoechst staining; format: functional, cell-based; procedure, shortened: as §3
MDA-MB-231 [10] = assay: Induction of apoptosis in human MDA-MB-231 cells assessed as appearance of fragmented nuclei at 0.74 uM after 24 hrs by Hoechst staining; format: functional, cell-based; procedure, shortened: as §3
[11] = Homo sapiens, MCF7, 72 h, read-out: IC50
[12] = Homo sapiens, SW-620, 72 h, read-out: IC50
[13] = Homo sapiens, DU-145, 72 h, read-out: IC50
[14] = Homo sapiens, PA-1, 72 h, read-out: IC50
[15] = Homo sapiens, K562, 72 h, read-out: IC50
[16] = Homo sapiens, MIA PaCa-2, 72 h, read-out: IC50
[17] = Homo sapiens, A549, 72 h, read-out: IC50
[18] = Mus musculus, NIH3T3, 72 h, read-out: IC50

SMILES	IC50 (KB; Homo sapiens, KB, 72 h) [µM]	IC50 (MCF7 [1]; [11]) [µM]	IC50 (SW-620; [12]) [µM]	IC50 (DU-145; [13]) [µM]	IC50 (PA-1; [14]) [µM]	IC50 (K562; [15]) [µM]	IC50 (MIA PaCa-2; [16]) [µM]	IC50 (A549; [17]) [µM]	IC50 [2, 18] [µM]	also measured
COC(=O)[C@@H]1Cc2c([nH]c3ccccc23)[C@@H](c2ccc(C)cc2)N1c1nc(N2CCN(C)CC2)nc(N2CCN(C)CC2)n1 (racemic)	0.106	–	–	–	–	–	–	–	–	IC50 (MCF7 [1]; mcf7): Not Active; IC50 (SW-620; sw-620): Not Active; IC50 (DU-145; du-145): Not Active; IC50 (PA-1; pa-1): Not Active; IC50 (K562; k562): Not Active; IC50 (MIA PaCa-2; mia paca-2): Not Active; IC50 (A549; a549): Not Active; IC50 ([2]; nih3t3): Not Active
COC(=O)[C@H]1Cc2c([nH]c3ccccc23)[C@H](c2ccc(C)cc2)N1c1nc(N2CCN(C)CC2)nc(N2CCN(C)CC2)n1	1.86	5.89	2.65	2.14	6.91	3.22	7	2.34	2.16	–
CCCNc1nc(NCCC)nc(N2[C@@H](c3ccc(C)cc3)c3[nH]c4ccccc4c3C[C@@H]2C(=O)OC)n1 (racemic)	0.665	–	–	–	–	–	–	–	–	IC50 (MCF7 [1]; mcf7): Not Active; IC50 (SW-620; sw-620): Not Active; IC50 (DU-145; du-145): Not Active; IC50 (PA-1; pa-1): Not Active; IC50 (K562; k562): Not Active; IC50 (MIA PaCa-2; mia paca-2): Not Active; IC50 (A549; a549): Not Active; IC50 ([2]; nih3t3): Not Active
COC(=O)[C@@H]1Cc2c([nH]c3ccccc23)[C@@H](c2ccc(C(C)C)cc2)N1c1nc(N2CCN(C)CC2)nc(N2CCN(C)CC2)n1	3.73	6.73	5.92	–	2.89	2.24	–	1.75	2.63	IC50 (DU-145; du-145): Not Active; IC50 (MIA PaCa-2; mia paca-2): Not Active
CCCN1CCN(c2nc(N3CCN(CCC)CC3)nc(N3[C@H](c4ccc(OC)cc4)c4[nH]c5ccccc5c4C[C@H]3C(=O)OC)n2)CC1	3.54	2.07	–	7.11	–	–	–	1.67	2.24	IC50 (SW-620; sw-620): Not Active; IC50 (PA-1; pa-1): Not Active
COC(=O)[C@@H]1Cc2c([nH]c3ccccc23)[C@H](c2ccc(C(C)C)cc2)N1c1nc(N2CCN(C)CC2)nc(N2CCN(C)CC2)n1	6.88	5.93	1.93	2.87	0.27	6.43	1.81	1.76	1.17	–
CCCNc1nc(NCCC)nc(N2[C@@H](c3ccc(OC)cc3)c3[nH]c4ccccc4c3C[C@@H]2C(=O)OC)n1 (racemic)	0.122	–	–	–	–	–	–	–	–	IC50 (MCF7 [1]; mcf7): Not Active; IC50 (SW-620; sw-620): Not Active; IC50 (DU-145; du-145): Not Active; IC50 (PA-1; pa-1): Not Active; IC50 (K562; k562): Not Active; IC50 (MIA PaCa-2; mia paca-2): Not Active; IC50 (A549; a549): Not Active; IC50 ([2]; nih3t3): Not Active
COC(=O)[C@H]1Cc2c([nH]c3ccccc23)[C@@H](c2ccccc2)N1c1nc(N2CCN(C)CC2)nc(N2CCN(C)CC2)n1	1.83	8.28	3.24	7.76	1.79	6.45	5.88	8.62	11.4	–
COC(=O)[C@@H]1Cc2c([nH]c3ccccc23)[C@@H](c2ccc(OC)cc2)N1c1nc(N2CCN(C)CC2)nc(N2CCN(C)CC2)n1	–	–	–	–	–	–	–	–	–	Activity (MCF7 [3]): Active; Activity (MCF7 [4]): Active; Activity (MDA-MB-231 [5]): Active; Activity (MDA-MB-231 [6]): Active; Activity (MCF7 [7]): Active; Activity (MCF7 [8]): Active; Activity (MDA-MB-231 [9]): Active; Activity (MDA-MB-231 [10]): Active
COC(=O)[C@@H]1Cc2c([nH]c3ccccc23)[C@H](c2cc(OC)c(OC)c(OC)c2)N1c1nc(N2CCN(C)CC2)nc(N2CCN(C)CC2)n1 (racemic)	17.9	5.96	–	5.22	5.32	–	–	–	6.71	–
COC(=O)[C@H]1Cc2c([nH]c3ccccc23)[C@H](c2ccc(Cl)cc2)N1c1nc(N2CCN(C)CC2)nc(N2CCN(C)CC2)n1 (racemic)	1.98	–	2.73	–	6.39	5.01	7.12	–	2.22	IC50 (MCF7 [1]; mcf7): Not Active; IC50 (DU-145; du-145): Not Active
COC(=O)[C@@H]1Cc2c([nH]c3ccccc23)[C@H](c2ccc(OC)cc2)N1c1nc(N2CCN(C)CC2)nc(N2CCN(C)CC2)n1 (racemic)	–	6.06	–	5.35	2.72	7.13	–	–	2.33	IC50 (SW-620; sw-620, read-out: IC50): 3.32 µM; IC50 (KB; kb): 1.46 µM; IC50 (MIA PaCa-2; mia paca-2, read-out: IC50): 7.37 µM; IC50 (A549; a549, read-out: IC50): 6.3 µM
COC(=O)[C@H]1Cc2c([nH]c3ccccc23)[C@H](c2cc(OC)c(OC)c(OC)c2)N1c1nc(N2CCN(C)CC2)nc(N2CCN(C)CC2)n1 (relative stereo)	2.43	–	3.15	2.01	2.75	3	7.54	5.67	2.17	IC50 (MCF7 [1]; mcf7): Not Active
CCN1CCN(c2nc(N3CCN(CC)CC3)nc(N3[C@H](c4ccc(OC)cc4)c4[nH]c5ccccc5c4C[C@H]3C(=O)OC)n2)CC1	1.22	1.34	–	1.67	–	–	–	1.61	1.86	IC50 (SW-620; sw-620): Not Active; IC50 (PA-1; pa-1): Not Active
COC(=O)[C@@H]1Cc2c([nH]c3ccccc23)[C@@H](c2ccc(OC)cc2)N1c1nc(N2CCN(C)CC2)nc(N2CCN(C)CC2)n1 (racemic)	–	–	–	10.5	2.03	–	–	–	–	IC50 (MCF7 [1]; mcf7, read-out: IC50): 12.4 µM; IC50 (SW-620; sw-620, read-out: IC50): 4.26 µM; IC50 (KB; kb): 1.87 µM; IC50 (K562; k562): Not Active; IC50 (MIA PaCa-2; mia paca-2, read-out: IC50): 6.35 µM; IC50 (A549; a549, read-out: IC50): 5.67 µM; IC50 ([2]; nih3t3, read-out: IC50): 4.78 µM
COC(=O)[C@H]1Cc2c([nH]c3ccccc23)[C@@H](c2ccc(OC)cc2)N1c1nc(N2CCN(C)CC2)nc(N2CCN(C)CC2)n1	1.82	12.3	3.27	2.45	3.34	4.48	5.26	11.5	5.28	–
COC(=O)[C@H]1Cc2c([nH]c3ccccc23)[C@H](c2ccc(OC)cc2)N1c1nc(N2CCN(C)CC2)nc(N2CCN(C)CC2)n1	0.99	11	2.15	2.58	2.05	6	6.23	–	3.16	–
COC(=O)[C@H]1Cc2c([nH]c3ccccc23)[C@H](c2ccccc2)N1c1nc(N2CCN(C)CC2)nc(N2CCN(C)CC2)n1	1.98	6.21	2.84	2.81	1.93	5.34	6.11	–	6	–
COC(=O)[C@@H]1Cc2c([nH]c3ccccc23)[C@H](c2ccc(OC)cc2)N1c1nc(N2CCN(C)CC2)nc(N2CCN(C)CC2)n1	–	–	–	–	–	–	–	–	–	IC50 (MCF7 [1]; mcf7, read-out: IC50): 9 µM; IC50 (SW-620; sw-620, read-out: IC50): 1.19 µM; IC50 (DU-145; du-145, read-out: IC50): 10.3 µM; IC50 (KB; kb): 7.54 µM; IC50 (PA-1; pa-1, read-out: IC50): 2.77 µM; IC50 (K562; k562, read-out: IC50): 4.83 µM; IC50 (MIA PaCa-2; mia paca-2, read-out: IC50): 3.62 µM; IC50 (A549; a549, read-out: IC50): 3.13 µM; IC50 ([2]; nih3t3, read-out: IC50): 1.62 µM
